The source of these data is ChEMBL document CHEMBL1147458, “Lead identification of a potent benzopyranone selective estrogen receptor modulator” (Bioorg Med Chem Lett, 2004).

In one assay the test system is U2OS. The experiment in a line: Ability to inhibit release of interleukin-6 from U2OS cell lines transfected with estrogen receptor alpha. It counts as functional, cell-based. The note with it: Homo sapiens. In a few lines: (§1)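 Estrogen-receptor-negative osteosarcoma U2OS cells, transfected with ER-α, were screened for inhibition of IL-6 cytokine release.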
Another assay relates to MCF7. The experiment in a line: Antiproliferative activity against MCF-7 cell line. The note with it: Homo sapiens. The class given is functional, cell-based.
Assay [1] in a line: Concentration required for inhibition of Interleukin-6 in U20S cells was determined. The class given is cell-based. Put shortly:
as §1

Structures are written as SMILES. pIC50: −log10 of the molar value.

A word on the pIC50: it is the negative decadic logarithm of the IC50, by convention in mol/L.

`O=c1oc2cc(O)ccc2c(-c2ccc(OCCCCCN3CCCCC3)cc2)c1-c1ccccc1`: the pIC50 with U2OS was 6.94; in the assay with MCF7, 6.47. For `O=c1oc2cc(O)ccc2c(Cc2ccc(OCCCCN3CCCCC3)cc2)c1-c1ccccc1`, in that order: 8.30 and 7.89. Compound `CCCc1c(Cc2c(F)cccc2Cl)c(=O)oc2cc(O)ccc12` had a pIC50 in assay [1] of 6.52. Turning to `O=c1oc2cc(O)ccc2c(-c2cccc(OCCN3CCCCC3)c2)c1-c1ccccc1`, the figures for the pIC50 in the assay with U2OS and in the assay with MCF7 were 7.92 and 7.07, respectively. Regarding `O=c1oc2cc(O)ccc2c(-c2ccc(OCCCN3CCCCC3)cc2)c1-c1ccccc1`, the negative-log IC50 (pIC50) in the assay with U2OS is 6.45; in the assay with MCF7, 6.47. For `O=c1oc2cc(O)ccc2c(Cc2ccc(OCCN3CCCCC3)cc2)c1-c1ccccc1`, in that order: 9.42 and 8.11. For `CC/C(=C(\c1ccc(O)cc1)c1ccc(OCCN(C)C)cc1)c1ccccc1`, in that order: 8.72 and 7.62. For `O=c1oc2cc(O)ccc2c(-c2cccc(OCCCCN3CCCCC3)c2)c1-c1ccccc1`, in that order: 8.49 and 7.92. Turning to `O=c1oc2cc(O)ccc2c(Cc2ccc(OCCCN3CCCCC3)cc2)c1-c1ccccc1`, the pIC50 with U2OS is 8.36; with MCF7 it was 7.74. For `O=c1oc2cc(O)ccc2c(-c2ccc(OCCN3CCCCC3)cc2)c1-c1ccccc1`, in that order: 6.30 and 6.37.

Consider `O=c1oc2cc(O)ccc2c(-c2ccc(OCCCCCCN3CCCCC3)cc2)c1-c1ccccc1`, for which the results for the pIC50 in the assay with U2OS and in the assay on MCF7 were 6.84 and 6.14, respectively.

Consider `O=c1oc2cc(O)ccc2c(-c2cccc(OCCCCCN3CCCCC3)c2)c1-c1ccccc1`, for which the pIC50 in the assay on U2OS is 7.96; with MCF7, 7.82. For `O=c1oc2cc(O)ccc2c(-c2cccc(OCCCN3CCCCC3)c2)c1-c1ccccc1`, in that order: 8.82 and 8.02. For `O=c1oc2cc(O)ccc2c(-c2ccc(OCCCCN3CCCCC3)cc2)c1-c1ccccc1`, in that order: 7.16 and 6.87.

In the case of `O=C(c1ccc(OCCN2CCCCC2)cc1)c1c(-c2ccc(O)cc2)sc2cc(O)ccc12` [RALOXIFENE], the values for the pIC50 with U2OS and in the assay with MCF7 were 8.51 and 8.31, respectively.
